Results taken from ChEMBL document CHEMBL3603756, “Synthesis and apoptotic activity of new pyrazole derivatives in cancer cell lines” (2015).
Calls of active or inactive are those of the source. No cut-off for these calls is given here.

Legend:
HCT-8 [1] = experiment: Induction of apoptosis in human HCT8 cells assessed viable cells level at 50 ug/ml incubated for 24 hrs by annexin V-FITC and propidium iodide staining based flow cytometry (reference value: 93.3%); type: functional
HCT-8 [2] = experiment: Induction of apoptosis in human HCT8 cells assessed necrosis level at 50 ug/ml incubated for 24 hrs by annexin V-FITC and propidium iodide staining based flow cytometry (reference value: 1.12%); type: functional
HEp-2 [3] = experiment: Reduction in c-IAP2 levels in human Hep2 cells at 50 ug/ml incubated for 24 hrs by protein array method; type: functional, cell-based
HEp-2 [4] = experiment: Reduction in c-IAP1 levels in human Hep2 cells at 50 ug/ml incubated for 24 hrs by protein array method; type: functional, cell-based
[5] = Cytotoxicity against human Hep2 cells assessed as cell viability at 25 ug/ml incubated for 24 hrs by MTS assay; type: functional; conditions: HEp-2, 24 h, read-out: Activity
Outline: (§1)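 Cells were held at 37 °C, 5% CO2 in humid air. HEp-2 (5 x 10³/well) and HCT-8 (7 x 10³/well) grew in DMEM + 10% heat-inactivated FBS and got compound (binary dilutions) 24 h after seeding. THP-1 (5 x 10³ cells, RPMI-1640 + 10% FBS) were added directly to the dilutions. Exposure lasted 24 h. MTS (CellTiter 96 AQueous One) read-out was absorbance at 490 nm.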

[6] = Cytotoxicity against human HCT8 cells assessed as cell viability at 50 ug/ml incubated for 24 hrs by MTS assay; type: functional; conditions: HCT-8, 24 h, read-out: Activity; outline: as §1
HEp-2 [7] = experiment: Increase in caspase-8 levels in human Hep2 cells at 50 ug/ml incubated for 24 hrs by protein array method; type: functional, cell-based
THP-1 [8] = experiment: Cytotoxicity against human THP1 cells assessed as cell viability at 25 ug/ml incubated for 24 hrs by MTS assay; type: functional; conditions: THP-1, 24 h, read-out: Activity; outline: as §1
HCT-8 [9] = experiment: Induction of apoptosis in human HCT8 cells assessed late apoptosis level at 50 ug/ml incubated for 24 hrs by annexin V-FITC and propidium iodide staining based flow cytometry (reference value: 4.8%); type: functional
[10] = Cytotoxicity against human HCT8 cells assessed as cell viability at 25 ug/ml incubated for 24 hrs by MTS assay; type: functional; conditions: HCT-8, 24 h, read-out: Activity; outline: as §1
HEp-2 [11] = experiment: Increase in cleaved-caspase-3 levels in human Hep2 cells at 50 ug/ml incubated for 24 hrs by protein array method; type: functional, cell-based
HEp-2 [12] = experiment: Reduction in livin protein levels in human Hep2 cells at 50 ug/ml incubated for 24 hrs by protein array method; type: functional, cell-based
HEp-2 [13] = experiment: Increase in TRAIL-R2 protein expression in human Hep2 cells at 50 ug/ml incubated for 24 hrs by protein array method; type: functional, cell-based
HEp-2 [14] = experiment: Reduction in XIAP levels in human Hep2 cells at 50 ug/ml incubated for 24 hrs by protein array method; type: functional, cell-based
HEp-2 [15] = experiment: Reduction in HSP27 protein levels in human Hep2 cells at 50 ug/ml incubated for 24 hrs by protein array method; type: functional, cell-based
[16] = Cytotoxicity against human HCT8 cells assessed as cell viability at 12.5 ug/ml incubated for 24 hrs by MTS assay; type: functional; conditions: HCT-8, 24 h, read-out: Activity; outline: as §1
HEp-2 [17] = experiment: Induction of cell cycle arrest in human Hep2 cells assessed accumulation at S phase at 50 ug/ml incubated for 24 hrs by propidium iodide staining based flow cytometry (reference value: 21.06%); type: functional
HEp-2 [18] = experiment: Increase in TRAIL-R1 protein expression in human Hep2 cells at 50 ug/ml incubated for 24 hrs by protein array method; type: functional, cell-based
HEp-2 [19] = experiment: Reduction in survivin protein levels in human Hep2 cells at 50 ug/ml incubated for 24 hrs by protein array method; type: functional, cell-based
HEp-2 [20] = experiment: Induction of cell cycle arrest in human Hep2 cells assessed accumulation at G0/G1 phase at 10 ug/ml incubated for 24 hrs by propidium iodide staining based flow cytometry (reference value: 74.51%); type: functional
[21] = Reduction in PRKAA2 gene expression in human Hep2 cells at 10 ug/ml incubated for 24 hrs by real-time PCR method; type: functional, cell-based; conditions: HEp-2
Outline: (§2)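 HEp-2 cells were treated 24 h at 10 or 50 µg/mL. Total RNA was extracted with Trizol, and 2 µg was reverse-transcribed. 50 ng cDNA went into TaqMan real-time PCR with beta-actin as endogenous control. Relative expression was calculated by the ∆∆CT method. Each experiment was run three times.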

[22] = Reduction in PRKAA1 gene expression in human Hep2 cells at 50 ug/ml incubated for 24 hrs by real-time PCR method; type: functional, cell-based; conditions: HEp-2; outline: as §2
THP-1 [23] = experiment: Cytotoxicity against human THP1 cells assessed as cell viability at 50 ug/ml incubated for 24 hrs by MTS assay; type: functional; conditions: THP-1, 24 h, read-out: Activity; outline: as §1
HEp-2 [24] = experiment: Induction of cell cycle arrest in human Hep2 cells assessed accumulation at S phase at 10 ug/ml incubated for 24 hrs by propidium iodide staining based flow cytometry (reference value: 21.06%); type: functional
[25] = Cytotoxicity against human Hep2 cells assessed as cell viability at 12.5 ug/ml incubated for 24 hrs by MTS assay; type: functional; conditions: HEp-2, 24 h, read-out: Activity; outline: as §1
[26] = Reduction in PRKAA2 gene expression in human Hep2 cells at 50 ug/ml incubated for 24 hrs by real-time PCR method; type: functional, cell-based; conditions: HEp-2; outline: as §2
HEp-2 [27] = experiment: Increase in FADD protein expression in human Hep2 cells at 50 ug/ml incubated for 24 hrs by protein array method; type: functional, cell-based
HEp-2 [28] = experiment: Induction of cell cycle arrest in human Hep2 cells assessed accumulation at G2/M phase at 50 ug/ml incubated for 24 hrs by propidium iodide staining based flow cytometry (reference value: 7.82%); type: functional
HEp-2 [29] = experiment: Induction of cell cycle arrest in human Hep2 cells assessed accumulation at G2/M phase incubated for 24 hrs by propidium iodide staining based flow cytometry; type: functional
[30] = Cytotoxicity against human Hep2 cells assessed as cell viability at 50 ug/ml incubated for 24 hrs by MTS assay; type: functional; conditions: HEp-2, 24 h, read-out: Activity; outline: as §1
HEp-2 [31] = experiment: Reduction in pro-caspase-3 levels in human Hep2 cells at 50 ug/ml incubated for 24 hrs by protein array method; type: functional, cell-based
HEp-2 [32] = experiment: Reduction in HSP70 protein levels in human Hep2 cells at 50 ug/ml incubated for 24 hrs by protein array method; type: functional, cell-based
HEp-2 [33] = experiment: Increase in Fas/TNFRSF6 protein expression in human Hep2 cells at 50 ug/ml incubated for 24 hrs by protein array method; type: functional, cell-based
[34] = Reduction in PRKAA1 gene expression in human Hep2 cells at 10 ug/ml incubated for 24 hrs by real-time PCR method; type: functional, cell-based; conditions: HEp-2; outline: as §2
HEp-2 [35] = experiment: Induction of apoptosis in human Hep2 cells assessed as increase in p53 S15/S46/S392 phosphorylation level at 50 ug/ml incubated for 24 hrs by protein array method; type: functional, cell-based
THP-1 [36] = experiment: Cytotoxicity against human THP1 cells assessed as cell viability at 12.5 ug/ml incubated for 24 hrs by MTS assay; type: functional; conditions: THP-1, 24 h, read-out: Activity; outline: as §1
HCT-8 [37] = experiment: Induction of apoptosis in human HCT8 cells assessed early apoptosis level at 50 ug/ml incubated for 24 hrs by annexin V-FITC and propidium iodide staining based flow cytometry (reference value: 0.75%); type: functional
HEp-2 [38] = experiment: Induction of cell cycle arrest in human Hep2 cells assessed accumulation at G0/G1 phase at 50 ug/ml incubated for 24 hrs by propidium iodide staining based flow cytometry (reference value: 74.51%); type: functional
HEp-2 [39] = experiment: Induction of cell cycle arrest in human Hep2 cells assessed accumulation at G2/M phase at 10 ug/ml incubated for 24 hrs by propidium iodide staining based flow cytometry (reference value: 7.82%); type: functional
HEp-2 [40] = experiment: Increase in cyclin B gene expression in human Hep2 cells at 10 ug/ml incubated for 24 hrs by real-time PCR method; type: functional, cell-based; outline: as §2
HEp-2 [41] = experiment: Increase in cyclin B gene expression in human Hep2 cells at 50 ug/ml incubated for 24 hrs by real-time PCR method; type: functional, cell-based; outline: as §2

Structure (SMILES)	Activity (HCT-8 [1]) [%]	Activity (HCT-8 [2]) [%]	viability at 25 µg/mL [5] [%]	viability at 50 µg/mL [6] [%]	viability at 25 µg/mL (THP-1 [8]) [%]	Activity (HCT-8 [9]) [%]	viability at 25 µg/mL [10] [%]	viability at 12.5 µg/mL [16] [%]	Activity (HEp-2 [17]) [%]	Activity (HEp-2 [20]) [%]	Activity [21]	Activity [22]	viability at 50 µg/mL (THP-1 [23]) [%]	Activity (HEp-2 [24]) [%]	viability at 12.5 µg/mL [25] [%]	Activity [26]	Activity (HEp-2 [28]) [%]	Activity (HEp-2 [29])	viability at 50 µg/mL [30] [%]	Activity [34]	further results
Cc1cs/c(=N\C(=O)c2cnn(C)c2)n1-c1ccc(I)cc1	91.8	1.41	100	91.8	86.9	3.89	100	100	27.45	66.94	Active	Active	37.2	23.56	100	Active	25.92	Dose-dependent effect	90	Active	Activity (HEp-2 [3]): Active; Activity (HEp-2 [4]): Active; Activity (HEp-2 [7]): Active; Activity (HEp-2 [11]): Active; Activity (HEp-2 [12]): Active; Activity (HEp-2 [13]): Active; Activity (HEp-2 [14]): Active; Activity (HEp-2 [15]): Active; Activity (HEp-2 [18]): Active; Activity (HEp-2 [19]): Active; Activity (HEp-2 [27]): Active; Activity (HEp-2 [31]): Active; Activity (HEp-2 [32]): Active; Activity (HEp-2 [33]): Active; Activity (HEp-2 [35]): Active; viability at 12.5 µg/mL (THP-1 [36]): 99%; Activity (HCT-8 [37]): 2.91%; Activity (HEp-2 [38]): 50.7%; Activity (HEp-2 [39]): 9.07%
Cn1cc(C(=O)NC(=S)Nc2ccccc2Br)cn1	91.5	1.87	100	91.5	59.4	5.41	100	100	21.87	74.41	inactive	inactive	31.9	19.09	100	inactive	15.93	Dose-dependent effect	80	inactive	Activity (HEp-2 [40]): Active; Activity (HEp-2 [41]): Active; viability at 12.5 µg/mL (THP-1 [36]): 98%; Activity (HCT-8 [37]): 1.23%; Activity (HEp-2 [38]): 70.17%; Activity (HEp-2 [39]): 10.28%
